From ChEMBL document CHEMBL3228043, “Alkylating nucleosides. 2. Synthesis and cytostatic activity of bromomethylpyrazole and pyrazole nitrogen mustard nucleosides” (1979)
Converted amounts (≈) assume the structure as drawn.

The molecules below were run on HeLa (assay: Cytostatic activity against human HeLa cells after 72 hrs by FCR-based colorimetric method). Conditions: read-out: ED50 (the source's name).
Assay type: functional
Procedure, shortened: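 HeLa cells seeded at 10⁵ cells/mL in Minimal Eagle's medium with 10% fetal calf serum in Leighton tubes at 37 °C; after 2-3 h attachment, compound added as suspension in sterile saline with 0.05% (v/v) Tween 80 (10% of final volume). Incubated 72 h at 37 °C; growth estimated from cell protein by Oyama-Eagle colorimetric method; 6-mercaptopurine positive control.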
In the case of CCOC(=O)c1cc(CBr)nn1[C@@H]1O[C@H](COC(C)=O)[C@@H](OC(C)=O)[C@H](OC(C)=O)[C@H]1OC(C)=O, the EC50 is reported as 5 µg/mL (≈ 8.88 µM). For CCOC(=O)c1cc(CBr)nn1[C@H]1O[C@H](COC(C)=O)[C@@H](OC(C)=O)[C@H](OC(C)=O)[C@H]1OC(C)=O, the EC50 was 5 µg/mL (≈ 8.88 µM). CCOC(=O)c1cc(CBr)nn1[C@@H]1OC[C@@H](OC(C)=O)[C@@H](OC(C)=O)[C@H]1OC(C)=O was tested, and the EC50 was 2 µg/mL (≈ 4.07 µM). With CCOC(=O)c1cc(CBr)nn1[C@@H]1O[C@H](COC(C)=O)[C@@H](OC(C)=O)[C@H]1OC(C)=O the EC50 was 2.5 µg/mL (≈ 5.09 µM). In the case of CCOC(=O)c1cc(CBr)n([C@@H]2O[C@H](COC(C)=O)[C@@H](OC(C)=O)[C@H](OC(C)=O)[C@H]2OC(C)=O)n1, the EC50 is reported as 6 µg/mL (≈ 10.7 µM). With CC(=O)OC[C@H]1O[C@@H](n2nc(CBr)cc2C(N)=O)[C@H](OC(C)=O)[C@@H](OC(C)=O)[C@@H]1OC(C)=O the EC50 was 4 µg/mL (≈ 7.49 µM). CC(=O)O[C@@H]1[C@H](OC(C)=O)[C@H](OC(C)=O)CO[C@H]1n1nc(CBr)cc1C(N)=O was tested, and the EC50 was 3 µg/mL (≈ 6.49 µM). CC(=O)OC[C@H]1O[C@@H](n2nc(CBr)cc2C(N)=O)[C@H](OC(C)=O)[C@@H]1OC(C)=O was tested, and the EC50 was 2 µg/mL (≈ 4.33 µM). Work on CC(=O)OC[C@H]1O[C@@H](n2nc(C(N)=O)cc2CBr)[C@H](OC(C)=O)[C@@H]1OC(C)=O yielded an EC50 of 2 µg/mL (≈ 4.33 µM). For Br.NCc1cc(C(N)=O)n([C@@H]2O[C@H](CO)[C@@H](O)[C@H](O)[C@H]2O)n1, the EC50 was > 100 µg/mL. For Br.NCc1cc(C(N)=O)n([C@@H]2OC[C@@H](O)[C@@H](O)[C@H]2O)n1, the EC50 was > 100 µg/mL. For Br.NCc1cc(C(N)=O)n([C@@H]2O[C@H](CO)[C@@H](O)[C@H]2O)n1, the EC50 was > 100 µg/mL. For CCOC(=O)c1cc(CN(CCCl)CCCl)nn1[C@@H]1O[C@H](COC(C)=O)[C@@H](OC(C)=O)[C@H](OC(C)=O)[C@H]1OC(C)=O, the EC50 was > 100 µg/mL. With CCOC(=O)c1cc(CN(CCCl)CCCl)nn1[C@@H]1OC[C@@H](OC(C)=O)[C@@H](OC(C)=O)[C@H]1OC(C)=O the EC50 was > 100 µg/mL. In the case of CCOC(=O)c1cc(CN(CCCl)CCCl)nn1[C@@H]1O[C@H](COC(C)=O)[C@@H](OC(C)=O)[C@H]1OC(C)=O, the EC50 is reported as > 100 µg/mL. In the case of CC(=O)OC[C@H]1O[C@@H](n2nc(CN(CCCl)CCCl)cc2C(N)=O)[C@H](OC(C)=O)[C@@H](OC(C)=O)[C@@H]1OC(C)=O, the EC50 is reported as > 100 µg/mL. Work on CC(=O)O[C@@H]1[C@H](OC(C)=O)[C@H](OC(C)=O)CO[C@H]1n1nc(CN(CCCl)CCCl)cc1C(N)=O yielded an EC50 of 50 µg/mL (≈ 95.5 µM). Work on CC(=O)OC[C@H]1O[C@@H](n2nc(CN(CCCl)CCCl)cc2C(N)=O)[C@H](OC(C)=O)[C@@H]1OC(C)=O yielded an EC50 of 35 µg/mL (≈ 66.9 µM). With Sc1ncnc2nc[nH]c12 [MERCAPTOPURINE ANHYDROUS] the EC50 was 0.1 µg/mL (≈ 0.657 µM).
